Legend:
[1] = Compound was tested for inactivation kinetic values; details: read-out: Ki app (inact)
How it was run: (§1)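 Inhibitor, various concentrations, preincubated at 37 °C with placental microsomes (0.08-0.1 mg/mL) and NADPH (0.1 mM) in 0.1 M phosphate pH 7.4. Aliquots taken over time, diluted 10-fold in cold buffer, then assayed with 0.25 µM [1β-3H]androstenedione plus NADPH-generating system, 30 min at 37 °C. Half-lives plotted against 1/[I] (Kitz-Wilson); Ki(inact) from X-intercept, T1/2 from Y-intercept; duplicate determinations.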

[2] = The T1/2 value was obtained from the time point at which each half-time reached 50% of its value at zero time; assay type: ADME; how it was run: as §1
[3] = biological target: T1, Aromatase (Homo sapiens, UniProt P11511); assay: Binding affinity for human placental microsome Cytochrome P450 19A1 by nonlinear regression analysis; details: read-out: Ki app
T1 sequence (P11511 whole entry): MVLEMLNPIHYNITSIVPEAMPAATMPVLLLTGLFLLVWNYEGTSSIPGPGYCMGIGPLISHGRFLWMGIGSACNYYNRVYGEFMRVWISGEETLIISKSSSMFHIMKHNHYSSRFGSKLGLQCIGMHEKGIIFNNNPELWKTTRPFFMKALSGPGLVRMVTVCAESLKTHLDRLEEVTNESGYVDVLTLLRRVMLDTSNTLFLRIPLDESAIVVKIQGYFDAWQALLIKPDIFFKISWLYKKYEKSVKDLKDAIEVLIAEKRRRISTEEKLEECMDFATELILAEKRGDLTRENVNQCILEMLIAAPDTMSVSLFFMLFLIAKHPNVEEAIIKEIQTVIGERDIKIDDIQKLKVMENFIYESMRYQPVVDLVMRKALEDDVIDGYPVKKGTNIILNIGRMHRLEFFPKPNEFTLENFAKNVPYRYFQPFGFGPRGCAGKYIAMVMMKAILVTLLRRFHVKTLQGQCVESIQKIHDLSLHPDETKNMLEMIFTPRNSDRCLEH
How it was run: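 Human placental microsomes (0.025-0.03 mg protein) in 1.0 mL 0.1 M phosphate buffer pH 7.4, 37 °C in air, 10 min, initial velocity conditions. [1β-3H]androstenedione diluted with unlabelled androstenedione, 0.005-0.25 µM. Inhibitor at 250, 375 and 500 nM, plus no-inhibitor controls and 0-min blanks. 3H2O release counted; Ki derived by regression analysis; duplicate determinations.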

[4] = biological target: T1, Aromatase; assay: Inhibition of human placental microsome Cytochrome P450 19A1
How it was run: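 Tritiated-water release assay in 0.1 M phosphate pH 7.4. Lyophilized human placental microsomes (0.25 mg) with 0.25 µM [1β-3H]androstenedione, glucose 6-phosphate 5.3 mM, NADP 0.6 mM, G6PDH, 1.0 mM EDTA. Inhibitors from 10^-5 to 10^-8 M, added in ethanol. 15 min at 37 °C; CHCl3 extraction, then the aqueous phase counted by scintillation.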

[5] = Selectivity index of Kcat/app Ki(inact)
How it was run: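 Lyophilized human placental microsomes (0.08-0.1 mg/mL protein) were preincubated at 37 °C with varied inhibitor concentrations and 0.1 mM NADPH in 0.1 M phosphate buffer, pH 7.4. Timed aliquots were diluted 10-fold in cold buffer. Residual activity was read as 3H2O release from 0.25 µM [1β-3H]androstenedione with an NADPH-generating system (30 min, 37 °C). Half-life versus 1/[I] (Kitz-Wilson) gave Ki(inact) and kcat. Duplicates.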

[6] = The T1/2 values were obtained from the time point at which each half-time reached 50% of its value at zero time; assay type: ADME; how it was run: as §1

Q: What does the source list for `C#CC[C@@H]1CC2C(CCC3(C)C(=O)CCC23)C2CCC(=O)C=C21` (some centres undefined)?
A: KI (inactivation) [1]: 19.8 nM; T1/2 [2]: 8.9 min; Ki [3]: 47.6 nM; IC50 [4]: 275 nM; Selectivity index [5]: 65

Q: Which results are given for `C#CC[C@@H]1CC2C3CCC(=O)C3(C)CCC2C2(C)CCC(=O)C=C12` (some centres undefined)?
A: KI (inactivation) [1]: 72.4 nM; T1/2 [2]: 7.6 min; Ki [3]: 10 nM; IC50 [4]: 31 nM; Selectivity index [5]: 21

Q: Which Ki [3] does the source give for `C#CC[C@H]1CC2C3CCC(=O)C3(C)CCC2C2(C)CCC(=O)C=C12` (some centres undefined) here?
A: 37 nM

Q: What about the IC50 [4] of the same compound?
A: 176 nM

Q: For `C#CC[C@H]1CC2C(CCC3(C)C(=O)CCC23)C2CCC(=O)C=C21` (some centres undefined), which Ki [3] is on record?
A: 65.8 nM

Q: And the IC50 [4]?
A: 187 nM

Q: Which results are given for `C#CC[C@]12CCC(=O)C=C1CC[C@@H]1[C@@H]2CC[C@]2(C)C(=O)CC[C@@H]12` [PLOMESTANE]?
A: KI (inactivation) [1]: 59.5 nM; T1/2 [6]: 8.9 min; Ki [3]: 15.2 nM; IC50 [4]: 56.2 nM; Selectivity index [5]: 24
